Laboratory results taken from PubChem BioAssay AID652011 (Sanford-Burnham Center for Chemical Genomics, 2013).
Several values for one entry are separate records, joined by “and”; a condition that tells them apart may be missing. Identical values can stand only once.

What follows are molecules tested against Hypoxia-inducible factor 1-alpha (Homo sapiens) (UniProt Q16665) (assay: HIF-1a and HIF-2a reporter inhibitors, SAR follow-up, cell-based, luminescence, MIAPaCa-2, 786-0, panel (AID 652011)). Conditions: MIAPaCa-2/PANC HIF reporter, luciferase luminescence, desferoxamine, overnight, HIF1a, run 2; at 99 µM (top of the series).
Sequence of Hypoxia-inducible factor 1-alpha (Homo sapiens) (Q16665 whole entry, looked up): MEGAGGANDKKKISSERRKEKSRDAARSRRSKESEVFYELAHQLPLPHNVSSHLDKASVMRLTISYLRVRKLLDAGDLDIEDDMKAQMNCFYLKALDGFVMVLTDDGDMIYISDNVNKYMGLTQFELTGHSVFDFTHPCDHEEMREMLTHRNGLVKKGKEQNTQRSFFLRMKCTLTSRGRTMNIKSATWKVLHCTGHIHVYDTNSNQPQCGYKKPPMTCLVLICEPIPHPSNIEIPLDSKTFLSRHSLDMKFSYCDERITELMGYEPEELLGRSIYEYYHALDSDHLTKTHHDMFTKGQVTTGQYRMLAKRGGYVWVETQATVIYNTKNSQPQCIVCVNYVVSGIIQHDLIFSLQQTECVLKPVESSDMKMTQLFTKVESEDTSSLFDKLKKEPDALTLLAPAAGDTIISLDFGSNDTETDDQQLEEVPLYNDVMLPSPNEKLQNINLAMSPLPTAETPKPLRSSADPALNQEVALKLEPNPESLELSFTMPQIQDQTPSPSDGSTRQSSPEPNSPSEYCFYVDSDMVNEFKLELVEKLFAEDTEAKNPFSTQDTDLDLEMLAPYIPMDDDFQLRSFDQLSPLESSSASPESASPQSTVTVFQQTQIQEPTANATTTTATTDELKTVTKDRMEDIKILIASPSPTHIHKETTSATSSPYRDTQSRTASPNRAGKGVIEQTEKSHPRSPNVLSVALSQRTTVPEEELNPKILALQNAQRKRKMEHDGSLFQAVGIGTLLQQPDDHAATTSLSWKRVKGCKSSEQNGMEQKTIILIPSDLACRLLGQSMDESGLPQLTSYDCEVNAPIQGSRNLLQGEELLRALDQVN
How it was run: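 Reagent: Desferoxamine added before compound | Doses: Compounds from 10 mM and 0.3125 mM stocks, 1% DMSO final | Times: Overnight seeding and compound exposure, 37 °C, 5% CO2, 10-min detection | Measured by: One-Glo luciferase luminescence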

Row | SMILES | inhibition
1 | CCCCc1ccc(-c2noc(CCC(=O)NCC)n2)cc1 | 17.4%
2 | C=CCNC(=O)CCc1nc(-c2ccc(C(C)(C)C)cc2)no1 | 34.7%
3 | CNC(=O)CCc1nc(-c2ccc(F)cc2)no1 | -36.7%
4 | CCC(C)NC(=O)CCc1nc(-c2ccc(C(C)(C)C)cc2)no1 (stereo not given) | -28.9%
5 | CCN(CC)C(=O)CCc1nc(-c2ccc(C(C)(C)C)cc2)no1 | 27.4% and 77.3%
6 | CCOc1ccc(-c2noc(CCC(=O)NC)n2)cc1 | -24%
7 | CCNC(=O)CCc1nc(-c2ccccc2C)no1 | -28.2%
8 | CCNC(=O)CCc1nc(-c2cccc(C)c2)no1 | -31.6%
9 | CC(C)(C)c1ccc(-c2noc(CCC(=O)N3CCCCC3)n2)cc1 | 103%
10 | CCCCc1ccc(-c2noc(CCC(=O)NC(C)CC)n2)cc1 (stereo not given) | 58.1%
11 | CCNC(=O)CCc1nc(-c2cccc(F)c2)no1 | -31.8%
12 | O=C(CCc1nc(-c2ccccc2)no1)NC1CC1 | -23.4%
13 | CCCCc1ccc(-c2noc(CCC(=O)NC(C)(C)C)n2)cc1 | 93%
14 | CC(C)c1ccc(-c2noc(CCC(=O)NC3CC3)n2)cc1 | -9.97%
15 | CCC(C)NC(=O)CCc1nc(-c2ccccc2)no1 (stereo not given) | -19.7%
16 | CNC(=O)CCc1nc(-c2ccc(C(C)C)cc2)no1 | -35.5%
17 | CCCNC(=O)CCc1nc(-c2ccc(C(C)(C)C)cc2)no1 | 9.39%
18 | CCNC(=O)CCc1nc(-c2ccccc2Cl)no1 | -3.81%
19 | CC(C)(C)c1ccc(-c2noc(CCC(=O)NC3CCC3)n2)cc1 | 54.4%
20 | CC(C)(C)c1ccc(-c2noc(CCC(=O)O)n2)cc1 | 94.9%
21 | CCc1ccc(-c2noc(CCC(=O)NC(C)CC)n2)cc1 (stereo not given) | -24.3%
22 | O=C(O)CCc1nc(-c2ccccc2)no1 | 16.7%
23 | CCc1ccc(-c2noc(CCC(=O)NC(C)(C)C)n2)cc1 | -0.564%
24 | CC(C)(C)c1ccc(-c2noc(CCC(=O)Nc3cccc([N+](=O)[O-])c3)n2)cc1 | 91.4%
25 | CC(C)c1ccc(-c2noc(CCC(=O)NC(C)(C)C)n2)cc1 | 38.8%
26 | CCCCc1ccc(-c2noc(CCC(=O)NC)n2)cc1 | 9.8%
27 | CC(C)(C)c1ccc(-c2noc(CCC(=O)NCC3CCCO3)n2)cc1 (stereo not given) | 8.05%
28 | CC(C)(C)NC(=O)CCc1nc(-c2ccccc2)no1 | -36.5%
29 | CCOc1ccccc1NC(=O)CCc1nc(-c2ccc(C(C)(C)C)cc2)no1 | 60%
30 | CCC(C)NC(=O)CCc1nc(-c2ccc(C(C)C)cc2)no1 (stereo not given) | -0.644%
